Published values of several laboratories.
pEC50, pIC50: −log10 of the molar value. ≈ marks a conversion by molar mass, not a printed value.

`C[C@@H]1O[C@@H](OC[C@H]2O[C@@H](Oc3c(-c4ccc(O)c(O)c4)oc4cc(O)cc(O)c4c3=O)[C@H](O)[C@@H](O)[C@@H]2O)[C@H](O)[C@H](O)[C@H]1O` gave an MBC of 400 µg/mL (≈ 655 µM) (Streptococcus mutans; microbial killing, broth dilution).
The pEC50 of `C[C@@H]1[C@H](O)[C@@H](C)/C=C/C=C/C=C/C=C/C=C/C=C/C=C/[C@H](O[C@@H]2O[C@H](C)[C@@H](O)[C@H](N)[C@@H]2O)C[C@@H]2O[C@](O)(C[C@@H](O)C[C@@H](O)[C@H](O)CC[C@@H](O)C[C@@H](O)CC(=O)O[C@H]1C)C[C@H](O)[C@H]2C(=O)O` is reported as 5.82 (Leishmania infantum; parasite growth, MTT; promastigote).
`COc1ccc(NC(=O)NCc2cn(Cc3ccc(C)cc3)nn2)cc1` has a viability of 113% (PC-9; cell growth or viability, CCK-8; 50 µM, 72 h).
With `CC[C@H]1OC(=O)[C@H](C)[C@@H](O[C@H]2C[C@@](C)(OC)[C@@H](O)[C@H](C)O2)[C@H](C)[C@@H](O[C@@H]2O[C@H](C)C[C@H](N(C)C)[C@H]2O)[C@](C)(O)C[C@@H](C)/C(=N\OCOCCOC)[C@H](C)[C@@H](O)[C@]1(C)O` the MIC90 was 2 µg/mL (≈ 2.39 µM) (Streptococcus pyogenes; microbial growth; clinical isolate).
The pIC50 of `c1ccc(Oc2ccc(Nc3c4c(nc5ccccc35)CCC4)cc2)cc1` is reported as 6.28 (Leishmania infantum; parasite growth, MTT; promastigote).
`CC(C)(C)[C@H](N)C(=O)Nc1ccccc1/N=c1\cc(-c2ccc3c(c2)OCO3)oc2ccccc12` gave an inhibition of 14.6% (HCT-116; cell growth or viability, CCK-8; 1 µM).
The MBC of `Oc1cc(O)c2c(c1)O[C@H](c1cc(O)c(O)c(O)c1)[C@@H](O)C2` is reported as 400 µg/mL (≈ 1310 µM) (Streptococcus mutans; microbial killing, broth dilution).
For `Cc1nc(Nc2ncc(C(=O)Nc3c(C)cccc3Cl)s2)cc(N2CC[C@H](O)C2)n1`, the inhibition was 32% (JVM13; cell growth or viability, ATP luminescence; 10 µM, 72 h).
The inhibition of `NC(=O)C1CCCN1C(=O)Nc1ccccc1/N=c1\cc(-c2ccc3c(c2)OCCO3)oc2cc(F)ccc12` (stereo not drawn) is reported as 13.6% (HCT-116; cell growth or viability, CCK-8; 1 µM).
`C=C[C@]1(C)C[C@@H](OC(=O)CS[C@@H]2C[C@H]3CC[C@@H](C2)N3C)[C@]2(C)[C@H](C)CC[C@]3(CCC(=O)[C@H]32)[C@@H](C)[C@@H]1O` has an MIC90 of 0.0312 µg/mL (≈ 0.0604 µM) (Streptococcus pyogenes; microbial growth; clinical isolate).
With `C[C@H](N)C(=O)Nc1ccccc1/N=c1\cc(-c2ccc3c(c2)OCCO3)oc2cc(F)ccc12` the inhibition was 5.4% (HCT-116; cell growth or viability, CCK-8; 1 µM).
For `O=C1OC[C@H]2OC(O)[C@H](O)[C@@H](O)[C@@H]2OC(=O)c2cc(O)c(O)c(O)c2-c2c(O)c(O)c3oc(=O)c4c(c(O)c(O)c5oc(=O)c2c3c54)-c2c1cc(O)c(O)c2O` (mixture of isomers), the inhibition zone was 15 mm (Streptococcus mutans; microbial growth, disc diffusion; 500 µg/disc).
`CCOc1ccc(Nc2c3c(nc4ccccc24)CCC3)cc1` has a pIC50 of 6.19 (Leishmania infantum; parasite growth, MTT; promastigote).
For `NCC(=O)Nc1ccccc1/N=c1\cc(-c2ccc3c(c2)OCO3)oc2ccccc12`, the inhibition was 4.94% (HCT-116; cell growth or viability, CCK-8; 1 µM).
`O=C1O[C@H]2[C@@H]3OC(=O)c4cc(O)c(O)c(O)c4-c4c(O)c(O)c5oc(=O)c6c(c(O)c(O)c7oc(=O)c4c5c76)-c4c(cc(O)c(O)c4O)C(=O)OC[C@H]3OC(O)[C@@H]2OC(=O)c2cc(O)c(O)c(O)c2-c2c1cc(O)c(O)c2O` (mixture of isomers) gave an MBC of 200 µg/mL (Streptococcus mutans; microbial killing, broth dilution).
`CC(=O)NC[C@H]1CN(c2ccc(N3CCOCC3)c(F)c2)C(=O)O1` gave an MIC90 of 2 µg/mL (≈ 5.93 µM) (Streptococcus pyogenes; microbial growth; clinical isolate).
For `COc1ccc2oc(-c3ccc4nc(N)oc4c3)c/c(=N\c3ccccc3NC(=O)CCN)c2c1`, the inhibition was 45.5% (HCT-116; cell growth or viability, CCK-8; 1 µM).
The MIC of `O=c1oc2c(O)c(O)cc3c(=O)oc4c(O)c(O)cc1c4c23` is reported as 100 µg/mL (≈ 331 µM) (Streptococcus mutans; microbial growth, broth dilution; 24 h).
